Laboratory results from ChEMBL document CHEMBL4406821, “Novel dual inhibitors targeting CDK4 and VEGFR2 synergistically suppressed cancer progression and angiogenesis” (Eur J Med Chem, 2019).
Each block holds one molecule with its values, some of them ahead of it. Activity calls are given as the source filed them. The rule behind the calls is not given here.

Key:
[1] = target: Vascular endothelial growth factor receptor 2 (Homo sapiens, UniProt P35968); conditions: HUVEC, 40 nM
[2] = Half life in Sprague-Dawley rat at 10 mg/kg, po by HPLC-MS analysis; type: ADME, organism-based; conditions: in vivo
Summary of the method: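 Rats fitted with jugular vein catheters for serial blood sampling. Compound dissolved in saline with 5% (v/v) DMSO and given as a single 10 mg/kg dose iv or po after an overnight fast, n = 5 per group. Plasma isolated at once and measured by HPLC with tandem MS detection. Parameters derived by noncompartmental fitting.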

SiHa = test: Induction of cell cycle arrest in human SiHa cells assessed as decrease in cell accumulation in S phase at 40 to 80 nM incubated for 36 hrs by propidium iodide staining based flow cytometry; type: functional
Summary of the method: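 Cells were treated with graded concentrations for 36 h, then fixed overnight in 70% ice-cold ethanol at 4°C and resuspended in PBS. Staining used 50 µg/ml PI plus 5 µg/ml RNase at 37°C for 30 min. DNA content was analysed by FACS to give G0/G1, S and G2/M fractions.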

[3] = test system: PI3-kinase p110-alpha/p85-alpha (Homo sapiens), P27986+P42336 [H1047R]; test: Inhibition of recombinant human full length PI3K p110alpha/p85alpha H1047R mutant at 1 uM using phosphatidylinositol 4,5-bisphosphate as substrate incubated for 40 mins in presence of [gamma-33P]-ATP by scintillation counting method relative to control; type: protein-complex assay
[4] = target: Tyrosine-protein kinase TXK (Homo sapiens) (UniProt P42681); test: Inhibition of recombinant human TXK (256 to end residues) at 1 uM using GEEPLYWSFPAKKK as substrate incubated for 40 mins in presence of [gamma-33P]-ATP by scintillation counting method relative to control
Tyrosine-protein kinase TXK (Homo sapiens), sequence (P42681 whole entry): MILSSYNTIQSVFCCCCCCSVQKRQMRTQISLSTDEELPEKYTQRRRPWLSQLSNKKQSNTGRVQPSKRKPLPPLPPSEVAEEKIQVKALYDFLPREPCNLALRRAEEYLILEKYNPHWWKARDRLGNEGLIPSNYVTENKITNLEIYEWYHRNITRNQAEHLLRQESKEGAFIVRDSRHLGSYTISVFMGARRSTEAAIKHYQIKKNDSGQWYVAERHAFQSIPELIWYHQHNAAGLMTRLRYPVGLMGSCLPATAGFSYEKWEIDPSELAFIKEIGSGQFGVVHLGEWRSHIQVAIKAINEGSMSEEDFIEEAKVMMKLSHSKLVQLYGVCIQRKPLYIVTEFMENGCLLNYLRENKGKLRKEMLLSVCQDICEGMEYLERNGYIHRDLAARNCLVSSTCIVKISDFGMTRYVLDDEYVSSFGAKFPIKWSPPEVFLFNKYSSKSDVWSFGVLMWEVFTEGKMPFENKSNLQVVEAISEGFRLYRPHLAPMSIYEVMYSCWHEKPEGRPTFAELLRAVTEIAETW
Summary of the method: (§1)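 Tested at a single 1 uM in an outsourced commercial kinase-profiling panel, read as percent inhibition. Each value is the mean of two independent experiments.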

[5] = target: CDK4/Cyclin D3 (Homo sapiens) (UniProt P11802+P30281); test: Inhibition of recombinant full length human CDK4/Cyclin D3 using Rb-fragmen as substrate at 1 uM incubated for 40 mins by [gamma-33P]-ATP based radiometric assay relative to control; type: protein-complex assay
Summary of the method: (§2)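 Kinase panel profiling at 1 μM performed by Eurofins KinaseProfiler; percent inhibition reported as mean of two independent experiments.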

[6] = test system: PI3-kinase p110-alpha/p85-alpha (Homo sapiens), P27986+P42336 [E545K]; test: Inhibition of recombinant human full length PI3K p110alpha/p85alpha E545K mutant at 1 uM using phosphatidylinositol 4,5-bisphosphate as substrate incubated for 40 mins in presence of [gamma-33P]-ATP by scintillation counting method relative to control; type: protein-complex assay
[7] = target: Proto-oncogene tyrosine-protein kinase Src (Homo sapiens) (UniProt P12931); test: Inhibition of full length recombinant human c-SRC at 1 uM using KVEKIGEGTYGVV as substrate incubated for 40 mins in presence of [gamma-33P]-ATP by scintillation counting method relative to control
Proto-oncogene tyrosine-protein kinase Src (Homo sapiens), sequence (P12931 2-536 limits assumed): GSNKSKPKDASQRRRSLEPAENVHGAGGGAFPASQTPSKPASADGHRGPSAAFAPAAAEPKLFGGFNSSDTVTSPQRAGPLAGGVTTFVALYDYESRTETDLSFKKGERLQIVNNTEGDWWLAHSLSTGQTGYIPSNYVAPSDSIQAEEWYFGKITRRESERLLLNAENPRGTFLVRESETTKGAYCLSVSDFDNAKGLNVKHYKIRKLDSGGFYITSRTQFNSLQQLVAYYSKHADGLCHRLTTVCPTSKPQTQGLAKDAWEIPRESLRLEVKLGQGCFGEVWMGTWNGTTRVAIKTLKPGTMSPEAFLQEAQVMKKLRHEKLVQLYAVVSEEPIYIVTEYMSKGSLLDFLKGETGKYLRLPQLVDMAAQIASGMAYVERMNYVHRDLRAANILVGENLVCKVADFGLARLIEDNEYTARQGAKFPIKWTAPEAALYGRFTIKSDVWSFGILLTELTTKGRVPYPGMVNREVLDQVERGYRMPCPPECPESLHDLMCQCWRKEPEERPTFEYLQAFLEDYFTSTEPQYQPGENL
Summary of the method: as §2

[8] = test system: Angiopoietin-1 receptor (Homo sapiens), Q02763 [R849W]; test: Inhibition of recombinant human TIE2 R849W mutant (771 to end residues) at 1 uM using EFPIYDFLPAKKK as substrate incubated for 40 mins in presence of [gamma-33P]-ATP by scintillation counting method relative to control
Angiopoietin-1 receptor (Homo sapiens), Q02763 [R849W], sequence (Q02763 whole entry R849W, the tested form may be a part): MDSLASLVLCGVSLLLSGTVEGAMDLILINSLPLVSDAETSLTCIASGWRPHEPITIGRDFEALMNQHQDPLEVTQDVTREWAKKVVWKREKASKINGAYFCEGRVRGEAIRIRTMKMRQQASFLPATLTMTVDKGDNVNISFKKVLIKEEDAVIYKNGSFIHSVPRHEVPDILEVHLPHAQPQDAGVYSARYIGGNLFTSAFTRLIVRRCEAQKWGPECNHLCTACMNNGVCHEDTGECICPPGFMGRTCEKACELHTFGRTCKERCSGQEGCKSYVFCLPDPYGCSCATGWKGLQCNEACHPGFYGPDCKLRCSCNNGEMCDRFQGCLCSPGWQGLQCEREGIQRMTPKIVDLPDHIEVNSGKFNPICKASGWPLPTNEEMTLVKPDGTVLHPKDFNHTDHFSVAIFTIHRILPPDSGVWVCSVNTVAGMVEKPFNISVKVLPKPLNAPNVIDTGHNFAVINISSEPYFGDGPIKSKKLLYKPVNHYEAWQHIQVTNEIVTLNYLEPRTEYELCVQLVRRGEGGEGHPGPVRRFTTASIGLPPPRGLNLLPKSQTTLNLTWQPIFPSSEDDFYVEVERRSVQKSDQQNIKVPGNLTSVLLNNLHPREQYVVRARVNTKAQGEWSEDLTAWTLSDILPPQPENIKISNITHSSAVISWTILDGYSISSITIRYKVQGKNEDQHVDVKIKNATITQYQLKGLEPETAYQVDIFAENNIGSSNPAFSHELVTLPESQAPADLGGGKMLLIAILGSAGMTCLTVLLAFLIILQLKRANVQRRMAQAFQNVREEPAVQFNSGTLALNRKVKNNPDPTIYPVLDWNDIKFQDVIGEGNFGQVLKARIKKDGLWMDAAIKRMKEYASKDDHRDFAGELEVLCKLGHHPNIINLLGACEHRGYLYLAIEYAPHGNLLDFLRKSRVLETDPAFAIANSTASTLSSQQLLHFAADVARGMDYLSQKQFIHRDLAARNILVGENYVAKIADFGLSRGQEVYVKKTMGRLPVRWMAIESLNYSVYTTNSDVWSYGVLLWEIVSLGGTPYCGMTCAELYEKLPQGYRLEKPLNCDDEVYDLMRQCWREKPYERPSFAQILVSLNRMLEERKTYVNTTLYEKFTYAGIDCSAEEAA

[9] = target: Tau-tubulin kinase 2 (Homo sapiens) (UniProt Q6IQ55); test: Inhibition of recombinant human TTBK2 (1 to331 residues) at 1 uM using casein as substrate incubated for 40 mins in presence of [gamma-33P]-ATP by scintillation counting method relative to control
Summary of the method: as §1

[10] = target: SRSF protein kinase 3 (Homo sapiens) (UniProt Q9UPE1); test: Inhibition of recombinant human full length MSSK1 at 1 uM using ERMRPRKRQGSVRRRV as substrate incubated for 40 mins in presence of [gamma-33P]-ATP by scintillation counting method relative to control
SRSF protein kinase 3 (Homo sapiens), sequence (Q9UPE1 whole entry, the tested form may be a part): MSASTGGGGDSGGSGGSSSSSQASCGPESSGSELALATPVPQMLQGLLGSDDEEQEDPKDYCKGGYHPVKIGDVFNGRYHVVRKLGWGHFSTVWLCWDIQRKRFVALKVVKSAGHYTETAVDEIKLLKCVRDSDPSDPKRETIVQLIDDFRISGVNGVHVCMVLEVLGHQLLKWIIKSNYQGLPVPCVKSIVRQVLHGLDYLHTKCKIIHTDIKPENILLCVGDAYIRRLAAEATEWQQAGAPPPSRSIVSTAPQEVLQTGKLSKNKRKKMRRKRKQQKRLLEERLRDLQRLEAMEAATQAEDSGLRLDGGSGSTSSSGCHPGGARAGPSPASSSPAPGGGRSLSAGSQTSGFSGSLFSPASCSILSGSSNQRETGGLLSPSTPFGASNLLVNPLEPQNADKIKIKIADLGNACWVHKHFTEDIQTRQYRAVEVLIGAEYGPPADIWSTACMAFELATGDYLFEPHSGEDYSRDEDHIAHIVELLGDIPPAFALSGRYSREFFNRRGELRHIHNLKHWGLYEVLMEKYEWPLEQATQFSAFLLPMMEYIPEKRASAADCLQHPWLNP

[11] = target: Fibroblast growth factor receptor 3 (Homo sapiens) (UniProt P22607); test: Inhibition of recombinant human FGFR3 (447 to 761 residues) at 1 uM using poly(Glu, Tyr) 4:1 as substrate incubated for 40 mins in presence of [gamma-33P]-ATP by scintillation counting method relative to control
Summary of the method: as §1

[12] = Toxicity in BALB/c mouse assessed as effect on blood parameter by measuring RBC content at 40 mg/kg, po administered once two days for 4 times by hematology analyzer; conditions: in vivo
[13] = Toxicity in BALB/c mouse assessed as effect on blood parameter by measuring eosinophils content at 40 mg/kg, po administered once two days for 4 times by hematology analyzer; conditions: in vivo
[14] = Toxicity in BALB/c mouse assessed as effect on blood parameter by measuring MCHC at 40 mg/kg, po administered once two days for 4 times by hematology analyzer; conditions: in vivo
[15] = target: Mitogen-activated protein kinase kinase kinase 11 (Homo sapiens) (UniProt Q16584); test: Inhibition of recombinant human MLK3 at 1 uM incubated for 40 mins in presence of [gamma-33P]-ATP by scintillation counting method relative to control
[16] = target: Tyrosine-protein kinase SYK (Homo sapiens) (UniProt P43405); test: Inhibition of recombinant human full length SYK at 1 uM using poly(Glu, Tyr) 4:1 as substrate incubated for 40 mins in presence of [gamma-33P]-ATP by scintillation counting method relative to control
[17] = target: Serine/threonine-protein kinase Chk1 (Homo sapiens) (UniProt O14757); test: Inhibition of recombinant full length human CHK1 at 1 uM using KKKVSRSGLYRSP as substrate incubated for 40 mins in presence of [gamma-33P]-ATP by scintillation counting method relative to control
Summary of the method: as §2

[18] = test system: Serine/threonine-protein kinase Chk2 (Homo sapiens), O96017 [R145W]; test: Inhibition of recombinant human CHK2 R145W mutant (5 to end residues) at 1 uM using KKKVSRSGLYRSP as substrate incubated for 40 mins in presence of [gamma-33P]-ATP by scintillation counting method relative to control
Summary of the method: as §2

[19] = target: Serine/threonine-protein kinase tousled-like 1 (Homo sapiens) (UniProt Q9UKI8); test: Inhibition of recombinant human full length TLK1 at 1 uM using casein as substrate incubated for 40 mins in presence of [gamma-33P]-ATP by scintillation counting method relative to control
Serine/threonine-protein kinase tousled-like 1 (Homo sapiens), sequence (Q9UKI8 whole entry): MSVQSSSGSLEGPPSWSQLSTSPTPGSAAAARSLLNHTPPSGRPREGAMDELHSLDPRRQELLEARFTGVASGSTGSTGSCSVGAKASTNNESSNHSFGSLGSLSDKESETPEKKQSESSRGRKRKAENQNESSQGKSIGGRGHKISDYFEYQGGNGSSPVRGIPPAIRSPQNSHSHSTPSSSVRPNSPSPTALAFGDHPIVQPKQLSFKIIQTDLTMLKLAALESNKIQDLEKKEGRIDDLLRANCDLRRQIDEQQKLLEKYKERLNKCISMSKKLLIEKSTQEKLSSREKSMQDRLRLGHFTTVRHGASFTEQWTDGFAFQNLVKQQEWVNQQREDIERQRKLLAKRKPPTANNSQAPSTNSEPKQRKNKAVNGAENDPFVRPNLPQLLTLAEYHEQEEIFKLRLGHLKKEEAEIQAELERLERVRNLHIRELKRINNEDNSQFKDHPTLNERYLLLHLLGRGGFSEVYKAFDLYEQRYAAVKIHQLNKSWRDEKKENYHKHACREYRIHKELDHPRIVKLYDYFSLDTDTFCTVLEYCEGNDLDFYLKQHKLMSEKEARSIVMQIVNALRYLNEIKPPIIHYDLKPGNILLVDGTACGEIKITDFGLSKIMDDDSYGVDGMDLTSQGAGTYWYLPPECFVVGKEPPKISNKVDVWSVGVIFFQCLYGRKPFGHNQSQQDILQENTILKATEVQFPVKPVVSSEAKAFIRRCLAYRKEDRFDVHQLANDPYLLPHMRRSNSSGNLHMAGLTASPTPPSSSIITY

CDK2/Cyclin A2 = CDK2/Cyclin A2 (Homo sapiens, UniProt P24941); test: Inhibition of recombinant human full length CDK2/CyclinA using as histone H1 substrate incubated for 40 mins in presence of [gamma-33P]-ATP by scintillation counting method; type: protein-complex assay

Vascular endothelial growth factor receptor 2, sequence (P35968 whole entry): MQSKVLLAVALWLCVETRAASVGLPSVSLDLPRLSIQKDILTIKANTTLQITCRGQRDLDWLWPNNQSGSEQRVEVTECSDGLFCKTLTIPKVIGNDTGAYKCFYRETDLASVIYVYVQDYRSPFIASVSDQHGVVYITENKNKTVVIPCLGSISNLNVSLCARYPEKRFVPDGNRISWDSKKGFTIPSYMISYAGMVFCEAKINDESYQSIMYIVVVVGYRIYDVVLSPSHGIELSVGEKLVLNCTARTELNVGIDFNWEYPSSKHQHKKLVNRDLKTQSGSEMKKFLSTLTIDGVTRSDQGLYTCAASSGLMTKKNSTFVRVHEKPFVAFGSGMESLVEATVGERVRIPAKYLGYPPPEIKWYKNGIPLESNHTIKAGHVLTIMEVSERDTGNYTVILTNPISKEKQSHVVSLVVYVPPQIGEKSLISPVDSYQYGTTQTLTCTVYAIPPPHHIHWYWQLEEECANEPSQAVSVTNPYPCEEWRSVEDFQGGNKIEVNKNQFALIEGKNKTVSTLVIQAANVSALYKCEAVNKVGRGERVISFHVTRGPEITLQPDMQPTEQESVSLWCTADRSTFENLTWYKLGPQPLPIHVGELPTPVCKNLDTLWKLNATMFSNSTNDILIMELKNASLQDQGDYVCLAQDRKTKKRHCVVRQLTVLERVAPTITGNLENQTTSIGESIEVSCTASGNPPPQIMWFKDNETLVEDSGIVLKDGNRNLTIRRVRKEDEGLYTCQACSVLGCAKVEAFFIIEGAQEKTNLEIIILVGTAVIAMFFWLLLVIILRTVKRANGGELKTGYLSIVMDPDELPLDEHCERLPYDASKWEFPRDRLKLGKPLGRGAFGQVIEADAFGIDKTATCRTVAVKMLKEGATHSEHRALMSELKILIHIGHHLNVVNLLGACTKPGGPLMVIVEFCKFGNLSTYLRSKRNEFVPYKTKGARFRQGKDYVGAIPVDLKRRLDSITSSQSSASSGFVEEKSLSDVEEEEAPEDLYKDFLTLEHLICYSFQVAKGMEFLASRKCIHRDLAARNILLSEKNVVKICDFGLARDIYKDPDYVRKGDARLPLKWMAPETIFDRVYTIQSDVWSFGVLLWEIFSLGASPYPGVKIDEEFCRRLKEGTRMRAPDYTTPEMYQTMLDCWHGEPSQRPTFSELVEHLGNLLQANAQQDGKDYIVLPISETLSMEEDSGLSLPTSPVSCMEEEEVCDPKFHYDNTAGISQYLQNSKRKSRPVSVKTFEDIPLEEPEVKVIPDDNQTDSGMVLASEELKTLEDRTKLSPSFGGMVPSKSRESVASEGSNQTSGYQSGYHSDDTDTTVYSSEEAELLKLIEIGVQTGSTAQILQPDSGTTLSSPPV

inhibition [1]: Active
Structure (SMILES): COc1cc2nccc(Oc3ccc(NC(=O)C4(C(=O)Nc5ccc(F)cc5)CC4)cc3)c2cc1OC [CABOZANTINIB]

Structure (SMILES): Cc1ccc(NC(=O)C2(C(=O)Nc3ccc(Nc4ncc(F)c(-c5cc(F)c6nc(C)n(C(C)C)c6c5)n4)cc3)CC2)cc1
half-life [2]: 3 h
Activity (SiHa): Active
inhibition [3]: 7%
inhibition [4]: 0%
inhibition [5]: 97%
inhibition [6]: 2%
inhibition [7]: 80%
inhibition [8]: 57%
inhibition [9]: 0%
inhibition [10]: 2%
inhibition [11]: 0%
Activity [12]: Non-Toxic
Activity [13]: Non-Toxic
Activity [14]: Non-Toxic
inhibition [15]: -2%
inhibition [16]: 49%
inhibition [17]: 28%
inhibition [18]: 28%
inhibition [19]: 31%
IC50 (CDK2/Cyclin A2): 230 nM
